According to ChEMBL document CHEMBL1155685, “Antiproliferative triterpene saponins from Trevesia palmata” (J Nat Prod, 2000):

Columns and labels:
HEK293 = test: Antiproliferative activity against HEK293 cells assessed as reduction of cell growth after 72 hrs by MTT method; assay type: cell-based; conditions: Homo sapiens, HEK293, 72 h
Outline: (§1)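 Cells (3.4 × 10^4) seeded in 96-well plates, left to adhere 2 h at 37 °C in 5% CO2. Medium replaced with fresh medium, then 1:4 serial dilutions of compound added. Incubation 72 h. MTT (5 mg/mL stock) added for 3 h. Crystals dissolved in 50% DMF/20% SDS, pH 4.5, and OD read at 620 nm. % dead cells = 100 − (OD treated/OD control)×100. IC50 taken versus control.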

WEHI-164 = test: Antiproliferative activity against mouse WEHI164 cells assessed as reduction of cell growth after 72 hrs by MTT method; assay type: functional, cell-based; conditions: WEHI-164, 72 h; outline: as §1
J774 = test: Antiproliferative activity against mouse J774 cells assessed as reduction of cell growth after 72 hrs by MTT method; assay type: cell-based; conditions: J774, 72 h; outline: as §1

| SMILES | IC50 (HEK293) | IC50 (WEHI-164) | IC50 (J774) |
| --- | --- | --- | --- |
| C[C@@H]1O[C@@H](O[C@H]2[C@H](O)[C@@H](O)[C@H](OC[C@H]3O[C@@H](OC(=O)[C@]45CCC(C)(C)C[C@H]4C4=CC[C@@H]6[C@@]7(C)CC[C@H](O[C@@H]8OC[C@H](O)[C@H](O)[C@H]8O[C@@H]8O[C@@H](C)[C@H](O)[C@@H](O[C@@H]9O[C@H](CO)[C@@H](O)[C@H](O)[C@H]9O)[C@H]8O)C(C)(C)[C@@H]7CC[C@@]6(C)[C@]4(C)CC5)[C@H](O)[C@@H](O)[C@@H]3O)O[C@@H]2CO)[C@H](O)[C@H](O)[C@H]1O | 0.52 µM | 1.8 µM | – |
| C[C@@H]1O[C@@H](O[C@H]2[C@H](O[C@H]3CC[C@]4(C)[C@H]5CC=C6[C@@H]7CC(C)(C)CC[C@]7(C(=O)O[C@@H]7O[C@H](CO[C@@H]8O[C@H](CO)[C@@H](O[C@@H]9O[C@@H](C)[C@H](O)[C@@H](O[C@@H]%10O[C@H](CO)[C@@H](O)[C@H](O)[C@H]%10O)[C@H]9O)[C@H](O)[C@H]8O)[C@@H](O)[C@H](O)[C@H]7O)CC[C@@]6(C)[C@]5(C)CC[C@H]4C3(C)C)OC[C@H](O)[C@@H]2O)[C@H](O)[C@H](O[C@@H]2O[C@H](CO)[C@@H](O)[C@H](O)[C@H]2O)[C@H]1O | 0.17 µM | – | 0.18 µM |
| C[C@@H]1O[C@@H](O[C@H]2[C@H](O)[C@@H](O)[C@H](OC[C@H]3O[C@@H](OC(=O)[C@]45CCC(C)(C)C[C@H]4C4=CC[C@@H]6[C@@]7(C)CC[C@H](O[C@@H]8OC[C@H](O)[C@H](O)[C@H]8O[C@@H]8O[C@H](C)[C@@H](O)[C@H](O)[C@H]8O)[C@@](C)(CO)[C@@H]7CC[C@@]6(C)[C@]4(C)CC5)[C@H](O)[C@@H](O)[C@@H]3O)O[C@@H]2CO)[C@H](O)[C@H](O)[C@H]1O | – | 1.9 µM | 0.46 µM |
| Sc1ncnc2nc[nH]c12 [MERCAPTOPURINE ANHYDROUS] | – | 0.017 µM | 0.003 µM |
| C[C@@H]1O[C@@H](O[C@H]2[C@H](O)[C@@H](O)[C@H](OC[C@H]3O[C@@H](OC(=O)[C@]45CCC(C)(C)C[C@H]4C4=CC[C@@H]6[C@@]7(C)CC[C@H](O[C@@H]8OC[C@H](O)[C@H](O)[C@H]8O[C@@H]8O[C@H](C)[C@@H](O)[C@H](O)[C@H]8O)C(C)(C)[C@@H]7CC[C@@]6(C)[C@]4(C)CC5)[C@H](O)[C@@H](O)[C@@H]3O)O[C@@H]2CO)[C@H](O)[C@H](O)[C@H]1O | 0.2 µM | – | 0.1 µM |
| C[C@@H]1O[C@@H](O[C@H]2[C@H](O)[C@@H](O)[C@H](OC[C@H]3O[C@@H](OC(=O)[C@]45CCC(C)(C)C[C@H]4C4=CC[C@@H]6[C@@]7(C)CC[C@H](O[C@@H]8OC[C@H](O)[C@H](O)[C@H]8O[C@@H]8O[C@@H](C)[C@H](O)[C@@H](O[C@@H]9O[C@H](CO)[C@@H](O)[C@H](O)[C@H]9O)[C@H]8O)C(C)(C)[C@@H]7CC[C@@]6(C)[C@]4(C)C[C@H]5O)[C@H](O)[C@@H](O)[C@@H]3O)O[C@@H]2CO)[C@H](O)[C@H](O)[C@H]1O | 0.15 µM | 0.24 µM | 0.11 µM |
| C[C@@H]1O[C@@H](O[C@H]2[C@H](O)[C@@H](O[C@@H]3O[C@H](CO)[C@@H](O)[C@H](O)[C@H]3O)[C@H](OC[C@H]3O[C@@H](OC(=O)[C@]45CCC(C)(C)C[C@H]4C4=CC[C@@H]6[C@@]7(C)CC[C@H](O[C@@H]8OC[C@H](O)[C@H](O)[C@H]8O[C@@H]8O[C@@H](C)[C@H](O)[C@@H](O[C@@H]9O[C@H](CO)[C@@H](O)[C@H](O)[C@H]9O)[C@H]8O)[C@@](C)(CO)[C@@H]7CC[C@@]6(C)[C@]4(C)CC5)[C@H](O)[C@@H](O)[C@@H]3O)O[C@@H]2C)[C@H](O)[C@H](O)[C@H]1O | 0.32 µM | 0.26 µM | 0.1 µM |
| C[C@@H]1O[C@@H](O[C@H]2[C@H](O[C@H]3CC[C@@]4(C)[C@@H](CC[C@]5(C)[C@@H]4CC=C4[C@@H]6CC(C)(C)CC[C@]6(C(=O)O)CC[C@]45C)[C@]3(C)CO)OC[C@H](O)[C@@H]2O)[C@H](O)[C@H](O[C@@H]2O[C@H](CO)[C@@H](O)[C@H](O)[C@H]2O)[C@H]1O | – | – | 0.07 µM |
| C[C@@H]1O[C@@H](O[C@H]2[C@H](O[C@H]3CC[C@]4(C)[C@H]5CC=C6[C@@H]7CC(C)(C)CC[C@]7(C(=O)O[C@@H]7O[C@H](CO[C@@H]8O[C@H](CO)[C@@H](O[C@@H]9O[C@@H](C)[C@H](O)[C@@H](O)[C@H]9O)[C@H](O)[C@H]8O)[C@@H](O)[C@H](O)[C@H]7O)CC[C@@]6(C)[C@]5(C)CC[C@H]4C3(C)C)OC[C@H](O)[C@@H]2O)[C@H](O)[C@H](O)[C@H]1O [HEDERASAPONIN B] | – | 0.6 µM | 0.06 µM |
| C[C@@H]1O[C@@H](O[C@H]2[C@H](O[C@H]3CC[C@]4(C)[C@H]5CC=C6[C@@H]7CC(C)(C)CC[C@]7(C(=O)O)[C@H](O)C[C@@]6(C)[C@]5(C)CC[C@H]4C3(C)C)OC[C@H](O)[C@@H]2O)[C@H](O)[C@H](O[C@@H]2O[C@H](CO)[C@@H](O)[C@H](O)[C@H]2O)[C@H]1O | – | – | 0.19 µM |
